Data from ChEMBL document CHEMBL1142191, “Isolation and characterization of human immunodeficiency virus type 1 resistant to the small-molecule CCR5 antagonist TAK-652” (Antimicrob Agents Chemother, 2007).
Activity calls are given as the source filed them. The calls are words filed in the database; no cut-off is given here.

Assays:
[1] = test system: Human immunodeficiency virus 1; experiment: Antiviral activity in long term culture of HIV1 KK infected PBMCs after 67 passages assessed as p24 antigen levels at escalating concentrations; format: functional, organism-based; details: Human immunodeficiency virus 1, KK
Method in brief: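 PHA-stimulated PBMCs (5 × 10^6) were infected with R5 clinical isolate KK (100 ng p24) and held compound-free for 2 days at 37°C, then washed. Culture started at 0.2 nM drug and was passaged weekly with fresh same-donor PBMCs. Drug was escalated when treated-culture supernatant p24 (ELISA) exceeded 50% of a parallel untreated control at two consecutive passages.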

[2] = test system: Human immunodeficiency virus 1; experiment: Ratio of IC50 for HIV1 KK infected PBMC to IC50 for compound treated HIV1 KK infected PBMC after 67 passages; format: functional
Method in brief: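 PHA-stimulated PBMCs infected with the passage-67 escape virus (1,400 CCID50, 4 h) were washed and exposed to 0.1–10,000 nM compound, split 1:2 on day 4, and read for day-7 supernatant p24 by ELISA. Triplicate wells in two donor experiments. Fold change = […].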

[3] = test system: Human immunodeficiency virus 1; experiment: Antiviral activity in long term culture of HIV1 KK infected PBMCs after 56 passages assessed as p24 antigen levels; format: functional, organism-based; details: Human immunodeficiency virus 1, KK
Method in brief: (§1)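 Viruses were isolated at the stated passage from the drug-escalation culture and from the parallel untreated culture, then propagated once in PBMCs. PHA-stimulated PBMCs were infected with 1,400 CCID50 for 4 h, washed, and seeded with 0.1–10,000 nM compound. Cells were split 1:2 on day 4, and supernatant p24 was read by ELISA on day 7. Triplicate wells, two experiments with different donors; IC50 from a logistic least-squares fit.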

[4] = test system: Human immunodeficiency virus 1; experiment: Antiviral activity in long term culture of HIV1 KK infected PBMCs after 8 passages assessed as p24 antigen levels; format: functional, organism-based; details: Human immunodeficiency virus 1, KK; method in brief: as §1
[5] = test system: Human immunodeficiency virus 1; experiment: Inhibition of HIV1 KK infected PBMC; format: functional, organism-based; details: Human immunodeficiency virus 1, KK
[6] = test system: Human immunodeficiency virus 1; experiment: Antiviral activity in long term culture of HIV1 KK infected PBMCs after 43 passages assessed as p24 antigen levels; format: functional, organism-based; details: Human immunodeficiency virus 1, KK; method in brief: as §1
[7] = test system: Human immunodeficiency virus 1; experiment: Inhibition of R5 HIV1 replication at 5 uM; format: functional, organism-based

| SMILES | IC50 [1] [nM] | Ratio IC50 [2] | IC50 [3] [nM] | IC50 [4] [nM] | IC50 [5] [nM] | IC50 [6] [nM] | Activity [7] |
| --- | --- | --- | --- | --- | --- | --- | --- |
| Cc1ccc(-c2ccc3c(c2)C=C(C(=O)Nc2ccc(C[N+](C)(C)C4CCOCC4)cc2)CCC3)cc1.[Cl-] | 77 | 37 |  |  |  |  |  |
| CCCCOCCOc1ccc(-c2ccc3c(c2)/C=C(/C(=O)Nc2ccc([S@@+]([O-])Cc4cncn4CCC)cc2)CCCN3CC(C)C)cc1.CS(=O)(=O)O [CENICRIVIROC MESYLATE] | > 10000 | >230000 | 67 | 0.24 | 0.14 | 0.2 | Active |
| CC(=O)N1CCC(C(=O)N(CCCN2CCC(Cc3ccc(C(N)=O)cc3)CC2)c2ccc(C)c(Cl)c2)CC1 | 1.3 | 1.6 |  |  |  |  |  |
